Measured values as given in the array DNA melting data of Ke et al. (doi:10.1101/2024.01.08.574731).

Columns and labels:
[1] = folding enthalpy; higher = less favourable; fluorescence melt of hairpins on a sequencing array, two-state fit; conditions: sodium 0.088 M
Procedure, shortened: (§1)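 Melting temperature and folding enthalpy were derived from bootstrapped two-state fits. The fitted temperatures were raised by 9.35 °C to agree with UV melts, and four replicates were combined by inverse variance. The underlying data were Cy3 fluorescence images of library hairpins, with annealed Cy3 and quencher oligos, on a sequenced MiSeq flow cell in 50 mM Na-HEPES pH 8.0, 25 mM NaCl, taken in 2.5 °C steps up to 60 °C, normalised to pre-quench Cy3 and to control constructs.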

[2] = melting temperature; fluorescence melt of hairpins on a sequencing array, two-state fit, raised by 9.35 °C to match UV melts; conditions: sodium 0.088 M
Procedure, shortened: as §1

| Sequence | folding enthalpy [1] [kcal/mol] | Tm [2] [°C] |
| --- | --- | --- |
| GGGAATGCGAAAGCACCC (((..(((....)))))) | -19.4 | 42.3 |
| GGGACACGAAAGTGCCCC (((.(((....))).))) | -37.8 | 63.1 |
| GATCGGTCCGCCGATC ((((((....)))))) | -42.5 | 60.1 |
| CGGACGGAAACGTTCCCG ((((((....)))..))) | -15.8 | 37.2 |
| GCATCTCGAAAGAGGTGC (((.(((....))).))) | -37.4 | 59.8 |
| GGGGCCGGAAACGACCCC ((((.((....)).)))) | -44.1 | 59.2 |
| GTCTGTGGAAACGTAGAC ((((..(....)..)))) | -23.6 | 37.2 |
| GCTGCTACGAAAGTAAGC (((..(((....)))))) | -17.1 | 41.5 |
| TGGTCGAAAGACCA (((((....))))) | -19.1 | 66.8 |
| GCTTAGCGAAAGCTGTGC ((..(((....)))..)) | -16.4 | 39.7 |
| GCGGGCGAAAGCCTTCGC ((((((....)))..))) | -15.7 | 50.1 |
| GATCGCGGAAACACGATC (((((.(....).))))) | -30.7 | 48.6 |
| GTTTGCGGAAACGCAAGC (.(((((....))))).) | -23.4 | 54.6 |
| GTACAACGAAAGTTTTAC (((.(((....))).))) | -18.6 | 36.7 |
| GTTTGCGAAAGCAGGAAC ((((((....)))..))) | -10.3 | 30.7 |
| GATTGAGGAAACTCAACC (.(((((....))))).) | -17.1 | 31.3 |
| GGATCCGAAAGGATCTCC ((((((....)))..))) | -9.17 | 53.6 |
| GATTCACGAAAGTGTATC (((.(((....))).))) | -25.9 | 42.7 |
| GATCAGGGAAACCTGATC (((((((....))))))) | -41.8 | 59 |
| GCGATCATCGC ((((...)))) | -19.5 | 49.6 |
| GTATGCCCGAAAGGGTAC (((..(((....)))))) | -8.06 | 31.2 |
| GATCCCCTAGGGATC ((((((...)))))) | -38.4 | 64.4 |
| GTCGACGAAAGTCAAGAC ((((((....)))..))) | -20.4 | 43.8 |

| Sequence | folding enthalpy [1] [kcal/mol] | Tm [2] [°C] |
| --- | --- | --- |
| GAATAGCGAAAGCTCTTC (((.(((....))).))) | -19.4 | 38.7 |
| GGTCGCGAAAGCGACACC ((((((....)))..))) | -5.57 | 60.7 |
| GTAGCCGAAAGGCTCTAC ((((((....)))..))) | -8.79 | 38.6 |
| GACGTAACGAAAGTTGTC (((..(((....)))))) | -25 | 37.5 |
| GATCTTTACTAAGATC ((((((....)))))) | -38 | 45 |
| GCAGCGCGAAAGCGGAGC ((..(((....)))..)) | -17.7 | 56 |
| GTATACGAAAGTATTAC ((((((....))).))) | -13.9 | 32.8 |
| GCAGTAGGAAACTGCTGC ((((.((....)).)))) | -31 | 57 |
| GTCTTGCGAAAGCAGGAC (((.(((....))).))) | -27.4 | 58 |
| GGTGCCGAAAGGCGGACC ((((((....)))..))) | -13.9 | 45.7 |
| GAATCAGGAAACTGATTC (((((((....))))))) | -42.6 | 55.8 |
| GCACGGCGAAAGCGCTGC (((..((....))..))) | -17.5 | 52 |
| GCACTACGAAAGTATTGC (((.(((....))).))) | -31.2 | 45.9 |
| GCTTAGTCGAAAGACAGC (((..(((....)))))) | -17.2 | 40.3 |
| GTGCTCGGAAACGGGCAC ((((.((....)).)))) | -47 | 61.4 |
| GCCGCCGAAAGGCTCGGC ((((((....)))..))) | -17.6 | 56.7 |
| GATCGGTTGTCCGATC ((((((....)))))) | -33.8 | 57.1 |
| GATCTTTACAAAGATC ((((((....)))))) | -33.8 | 46.5 |
| GCTCAATCGAAAGATAGC (((..(((....)))))) | -11.6 | 31.9 |
| GCCGCGGGAAACCGCAGC ((.((((....)))).)) | -16.9 | 59.3 |
| GGTTACGAAAGTAGACC ((((((....))).))) | -25.3 | 41.4 |
| GCAAGAGGAAACTCCTGC (((.(((....))).))) | -18.2 | 35.2 |
| GCCGACGAAAGTCGCGGC ((((((....)))..))) | -14.3 | 59.2 |

| Sequence | folding enthalpy [1] [kcal/mol] | Tm [2] [°C] |
| --- | --- | --- |
| GGGTTCCGAAAGGACCC (((.(((....)))))) | -31.6 | 58.1 |
| GAAGAAGGAAACTTCTTC (((((((....))))))) | -48.8 | 50.6 |
| GCATCGCCGAAAGGCTGC (((..(((....)))))) | -14.1 | 43.4 |
| GATCTAATTTTAGATC ((((((....)))))) | -34.2 | 44 |
| GATCATAGTTATGATC ((((((....)))))) | -40 | 48.2 |
| GCTACCGAAAGGTGAGC ((((((....))).))) | -23.3 | 51 |
| GCTTGGCGAAAGCGTAGC (((..((....))..))) | -16.2 | 39.6 |
| GCGGGAGGAAACTCCTGC ((.((((....)))).)) | -39 | 58.1 |
| GCGTTATGACGC ((((....)))) | -25 | 56.2 |
| GGGTATCGAAAGATGCCC (((.(((....))).))) | -58.7 | 58.2 |
| GCTCGGCGAAAGCAAAGC (((..((....))..))) | -16.4 | 37.8 |
| GTGGACGAAAGTCAACAC ((((((....)))..))) | -15.3 | 45.9 |
| GACTACCGAAAGGTTGTC (((.(((....))).))) | -31.3 | 53.1 |
| GGAGGACGAAAGTCATCC (((.(((....))).))) | -33.3 | 61.4 |
| GTACGCGGAAACGCGTGC (.(((((....))))).) | -15.4 | 60.9 |
| GTTCCCGAAAGGGGCAAC ((((((....)))..))) | -9.18 | 30.2 |
| GTTGAGAAATCAAC (((((....))))) | -19.9 | 42.2 |
| GCGGGACCGAAAGGTCGC (((..(((....)))))) | -11.5 | 56.3 |
| GGGTCGACGAAAGTCCCC (((..(((....)))))) | -17.7 | 38.7 |
| GTTAATGGAAACGTTAAC (((((.(....).))))) | -29.2 | 35.7 |
| GTGGACGGAAACGTCCGC (.(((((....))))).) | -18.4 | 62 |
| GATCGGACTGCCGATC ((((((....)))))) | -42 | 55.5 |
| GTAGGCGGAAACGCCCAC ((.((((....)))).)) | -10.2 | 41.1 |

| Sequence | folding enthalpy [1] [kcal/mol] | Tm [2] [°C] |
| --- | --- | --- |
| GATTGGGGAAACTCGATC (((.(.(....).).))) | -15.4 | 30 |
| GTCTACTCGAAAGAGGAC (((..(((....)))))) | -14.4 | 32.1 |
| GATCGGTATGCCGATC ((((((....)))))) | -41.9 | 62.1 |
| GATCCGCCGGCGGATC ((((((....)))))) | -45.4 | 68.9 |
| GGCGCGGGAAACCACGCC ((((.((....)).)))) | -48.2 | 61 |
| GCTCAGCGAAAGCTAAGC (((.(((....))).))) | -40.3 | 46.7 |
| GCGGGGGGCCGC ((((....)))) | -13.5 | 60.7 |
| GCGCCCGAAAGGGCTCGC ((((((....)))..))) | -13 | 52.4 |
| GGATGCGAAAGCACTCC ((((((....))).))) | -29 | 49.6 |
| GATCTAACTCTAGATC ((((((....)))))) | -21.1 | 39.6 |
| GATGTCACGAAAGTGATC (((..(((....)))))) | -11.8 | 28.4 |
| GAAGAGCGAAAGCTTTTC (((.(((....))).))) | -24.1 | 44.7 |
| GTGACCGAAAGGTAGCAC ((((((....)))..))) | -16.9 | 36.1 |
| CGCCCCGGAAACGGAGCG (((.(((....))).))) | -39.3 | 56.5 |
| GTGCTCGAAAGAGCCCAC ((((((....)))..))) | -8.93 | 35.8 |
| GCAGGCTCGAAAGAGTGC (((..(((....)))))) | -19.8 | 36.6 |
| GATCTGAACTCAGATC ((((((....)))))) | -38.6 | 48 |
| GATCAGTATACTGATC ((((((....)))))) | -45 | 54.3 |
| GATCCCGATCGGGATC ((((((....)))))) | -50.5 | 62.3 |
| GTGGCGGGAAACCGTCAC (((.(((....))).))) | -40.6 | 63.5 |
| GCGTTTAACGC ((((...)))) | -21.4 | 56.6 |
| GATCTCACGGAGATC ((((((...)))))) | -41.9 | 54.1 |
| CGATTCGGAAACGAGTCG (((.(((....))).))) | -43.6 | 50.8 |
